# Screening data deposited in PubChem by Sanford-Burnham Center for Chemical Genomics.
# A selection: hits, their analogues and other compounds. The true share with any hit is near 1.5%.
# APJ antagonist – blocks the human apelin receptor APJ. P35414. CHO-K1 APJ beta-arrestin complementation, luminescence. inhibition, % at 20 µM. 0.32% of 330,000 active. AID 2521;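 active = inhibition above about 40% at 20 µM, limit read from the data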;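 also: cells challenged with 10 nM apelin-13 agonist together with compound; plate controls were apelin-13 plus DMSO wells for no effect and DMSO wells lacking apelin-13 for full effect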
# CXCR6 block – CXCR6 (human) receptor inhibition. CHO-K1 PathHunter CXCR6 beta-arrestin, luminescence. AID 602244. inhibition, % at 20 µM. 0.36% of 360,000 active. O00574; in the data active = inhibition above about 34%, passing the limit was not always enough;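 also: antagonist mode with CXCL16 agonist at 10 nM final; 0% = 10 nM CXCL16 with DMSO and 100% = unstimulated wells without agonist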
# APJ agonist – agonists of human APJ apelin receptor | P35414 | CHO-K1 APJ PathHunter beta-arrestin, luminescence; 0% DMSO wells, 100% apelin | activation, % at 20 µM | 0.11% of 330,000 active | AID 2520;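 active = activation more than six SD over the plate average, tested at 20 µM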;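 also: 0% = DMSO alone and 100% = apelin-13 at 10 nM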
#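 Test system: CHO-K1 APJ beta-arrestin complementation cell line. Amount: cell density 1000 per well. Controls: DMSO negative, 10 nM Apelin-13 positive. Signal: luminescent beta-gal fragment complementation, chemiluminescent substrate. Read-out basis: agonist-driven arrestin binding to APJ. Timing: compound stimulation 90 min at 25 °C, detection 60 min.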
# CCR6 antag – CCR6 (human) receptor antagonism; P51684; CHO-K1 CCR6 PathHunter beta-arrestin, luminescence, CCL20-stimulated; inhibition, % at 20 µM; 0.49% of 340,000 active; AID 493098;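 active = compounds whose inhibition of the agonist-driven luminescence signal at 20 µM reaches about 50%, limit read from the data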;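 also: cells stimulated with CCL20 at 14 nM final; plate controls were DMSO with CCL20 for no effect and DMSO without agonist for full effect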
# Target sequence (P51684 whole entry, looked up): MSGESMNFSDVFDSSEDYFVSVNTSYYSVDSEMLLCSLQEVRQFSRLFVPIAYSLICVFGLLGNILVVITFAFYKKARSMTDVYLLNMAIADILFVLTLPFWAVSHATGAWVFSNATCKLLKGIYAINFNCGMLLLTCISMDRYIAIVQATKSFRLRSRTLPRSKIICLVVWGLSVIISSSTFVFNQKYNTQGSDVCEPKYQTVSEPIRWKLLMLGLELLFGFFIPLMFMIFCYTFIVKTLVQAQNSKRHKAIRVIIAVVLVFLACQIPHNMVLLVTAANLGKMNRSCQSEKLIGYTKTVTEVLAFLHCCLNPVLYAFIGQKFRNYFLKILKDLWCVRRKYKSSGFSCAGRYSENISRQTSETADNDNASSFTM
# EBI2 antag – EBI2 (human) antagonism; P32249; EBI2 beta-arrestin recruitment, luminescence, 7a,25-OHC stimulated; inhibition, % at 5 µM; 0.81% of 360,000 active; AID 651636; in the data active = inhibition above about 38%;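 also: enzyme fragment complementation signal reports receptor beta-arrestin coupling in cells; 0% = agonist plus DMSO wells and 100% = wells without agonist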
# Numbers without * were called inactive; · = not tested or not shown.
SMILES,APJ antagonist,CXCR6 block,APJ agonist,CCR6 antag,EBI2 antag
CC(=O)c1nn(-c2ccccc2)cc1C(=O)c1ccc(C)cc1,-13.3,-4.3,-0.5,14.2,56.3*
COc1ccc2c(c1)/C(=C/c1cc(OC)c(OC)c(OC)c1)C(=O)N2,·,4.7,·,19.1,12.4
O=C(NCCc1c[nH]c2ccccc12)C(=O)NCC(c1ccco1)N1CCN(c2ccccc2F)CC1 (configuration not stated),-14.5,1.5,-0.8,19.8,58.0*
FC(F)(F)c1nnc(-c2ccccc2)nc1Oc1ccc(Cl)cc1Cl,8.1,29.2,-3.7,55.9*,-7.9
CCN(CC)CCCN1C(=O)C(O)=C(C(=O)c2ccco2)C1c1ccc(OC(C)C)cc1 (configuration not stated),-15.0,0.8,2.0,92.6*,-3.5
CC(=O)Nc1ccc(C(=O)OCC(=O)c2ccc(S(=O)(=O)N3CCCCC3)cc2)cc1,-7.2,20.9,-9.3,29.9,7.1
CCCc1ncc(CN2CCCCC2C(=O)Nc2ccc(Oc3ccccc3)nc2)cn1 (configuration not stated),3.3,1.7,-8.0,0.7,14.7
Cc1cc(C(=O)N/N=C/c2c(C)nn(-c3ccccc3)c2C)n[nH]1,-1.7,-7.0,-5.1,3.1,-4.6
O=C(/C=C/c1ccccc1)Nc1ccc(N2CCCCC2)cc1,-10.1,0.4,·,23.5,25.1
COc1ccc([N+](=O)[O-])c(S(=O)(=O)c2ccc(Cl)cc2)n1,16.4,67.9*,-3.1,75.2*,-21.9
CC(=O)n1cc(C(C[N+](=O)[O-])SCCN)c2ccccc21 (configuration not stated),1.5,3.3,-2.2,60.0*,-52.1
O=[N+]([O-])c1ccc(/C=N/n2c(C3CCCCC3)n[nH]c2=S)cc1,16.2,20.3,-1.9,56.1*,11.6
O=C(/C=C/c1cccs1)N1CCOCC1,6.9,8.4,-2.3,1.4,-8.9
CC(NC(C(=O)c1ccccc1)c1ccccc1)c1ccccc1 (configuration not stated),·,36.9*,·,78.5*,8.9
COc1ccc(-c2ccc3nncn3c2)cn1,·,0.5,·,·,-16.8
CCN(CC)c1ccc(/C=C2/SC(=O)N(C(C)C)C2=O)o1,·,24.2,·,45.5,42.2*
N#C/C(N=Nc1ccccc1O)=N\Nc1ccccc1O,3.5,13.3,-1.3,71.2*,-20.8
O=C(COc1ccccc1)N1CCN(c2ncccn2)CC1,-5.0,-6.0,-2.6,2.5,23.9
O=C1C(Cl)=C(Nc2ccc3cn[nH]c3c2)C(=O)c2ccccc21,·,56.4*,·,78.2*,41.7
COc1ccc2[nH]c3c4c(ccc3c2c1)C(=O)C=CC4=O,21.0,30.0,2.8,61.1*,35.1
N#C/C(=C\c1ccc(O)c(O)c1)S(=O)(=O)c1ccccc1,19.0,23.4,-6.8,52.7*,8.2
CCn1c(SCC(=O)NNC(=O)Cc2ccccc2)nnc1-c1ccccc1,12.2,-3.2,-1.8,-10.6,-3.2
COc1cc(-n2nc(C)c3c2OC(N)=C(C#N)C3c2ccccc2)c(Cl)c(Br)c1O (configuration not stated),33.8,22.1,-7.0,69.9*,7.1
COc1cc(OC)c(C(=O)CCC(=O)O)cc1OC,4.5,0.5,-2.5,-1.4,-10.8
CCN(CC)c1ccc2c(c1)oc(=O)c1c(Cl)cc(=O)oc12,31.3,60.2*,0.0,47.3,61.7*
SMILES,APJ antagonist,CXCR6 block,APJ agonist,CCR6 antag,EBI2 antag
O=C(OCc1cn([C@H]2CN(Cc3cccs3)[C@@H](c3ccc(Cl)cc3)C[C@@H]2O)nn1)c1ccccc1,·,-3.5,·,·,-5.0
C/C(=N\Nc1cc(-c2ccccc2)nc(-c2ccccc2)n1)c1ccc(O)c(C)c1,-11.9,17.5,0.9,-13.4,51.2*
CC1CCC2(CC1)NC(=O)N(CC(=O)Nc1ccc(N3CCCCC3)cc1)C2=O (configuration not stated),·,-3.5,·,·,3.8
O=C1C(Nc2ccccc2)=C/C(=N/S(=O)(=O)c2cccs2)c2ccccc21,·,42.3*,·,64.1*,16.0
CCOC(=O)c1c(NC(=O)CSc2nccn2C)sc(C(=O)NC)c1C,4.0,2.7,-7.0,15.2,-11.1
CCOc1ccc(N2CC(C(=O)Nc3cccc(S(=O)(=O)N4CCCCC4)c3)CC2=O)cc1 (configuration not stated),-8.0,-4.7,-1.4,-15.7,39.4
O=C(OCn1ncc(Cl)c(Cl)c1=O)c1cccc(C(F)(F)F)c1,37.6,49.6*,-1.1,58.9*,51.7*
COc1ccc(NC(=O)C2(C)CCN2C(=O)c2ccc(C(C)(C)C)cc2)cc1OC (configuration not stated),·,-9.7,·,·,-3.7
CC(C)(C)c1ccc(S(=O)(=O)N2CCN(c3ccccn3)CC2)cc1,-0.2,-8.7,-0.3,-5.5,-5.2
COc1ccc(/C=C2\SC(=N)N(c3nccs3)C2=O)cc1OC,20.4,39.0,-3.6,59.4*,9.9
CC1=C(C(=O)Nc2ccc(C(=O)NCCCN3CCCCC3C)cc2)SCCO1 (configuration not stated),·,14.2,·,·,2.4
CN(Cc1ccccc1)C(=S)NC(=O)c1ccc(-c2ccccc2)cc1,32.0,31.5,-1.8,57.0*,7.8
Cc1ccc(CNC(=O)C2CCC(=O)N(CCc3ccc(Cl)cc3)C2)cc1 (configuration not stated),5.2,2.7,-5.2,7.6,49.0*
O=C(NC1CCCC1)C(c1cccnc1)N(C(=O)c1ccco1)c1ccc(F)cc1 (configuration not stated),-0.8,5.0,-3.2,6.2,-11.3
Cc1ccsc1C(=O)OCC(=O)NC1CCCC(C)C1C (configuration not stated),10.1,10.7,-5.5,19.1,13.2
COC(=O)C[C@@H]1OC[C@H](C(C)C)N1S(=O)(=O)c1ccc(C)cc1,·,·,·,·,1.7
O=C(Nc1ccc(Cl)cc1Cl)c1cccc(N2C(=O)C=CC2=O)c1,-4.8,105.3*,-0.8,47.0,-3.6
CCN(CC)c1ccc2c(Cl)c(Br)c(=O)oc2c1,30.6,34.1,-2.2,45.8,53.6*
COc1ccc(-c2ccc(C(=O)Nc3ccc(NC(C)=O)cc3)c3occc23)c(C)c1,·,-3.3,·,·,-40.4
N#CCCN1CCCc2cc(N=Nc3ccc(C(F)(F)F)cc3)ccc21,30.5,16.8,-6.2,30.3,55.9*
COc1ccc(N2CCN(C(=O)c3ccc(Br)cc3)CC2)c([N+](=O)[O-])c1,10.5,1.3,-1.5,10.5,71.5*
C=C(CN(C)C)C(=O)c1cc(OC)c(OC)cc1OC,·,37.6*,·,63.0*,12.6
COc1ccc(C2CC(c3ccccc3)Nc3nc(NS(C)(=O)=O)nn32)cc1 (configuration not stated),4.3,-3.9,-1.9,5.3,-5.5
